The test system of experiment [1] is Human immunodeficiency virus 1. Description: Antiviral activity against HIV1 JRFL infected in human PHA-PBM cells after 7 days by MTT assay. Format: functional, organism-based. Particulars: Human immunodeficiency virus 1, JRFL, PBMC, 168 h. On the technique in general: Tetrazolium dyes change colour on reduction, which living cells bring about.
Experiment [2] relates to Human immunodeficiency virus 2. Briefly: Antiviral activity against HIV2 EHO infected in human MT2 cells after 7 days by MTT assay. Format: functional, organism-based. The following applies: Human immunodeficiency virus 2, EHO, MT2, 168 h.
The subject of experiment [3] is Human immunodeficiency virus 2. Briefly: Antiviral activity against HIV2 ROD infected in human MT2 cells after 7 days by MTT assay. In kind it is functional, organism-based. Particulars: Human immunodeficiency virus 2, ISOLATE ROD, MT2, 168 h.
In experiment [4] the test system is Human immunodeficiency virus 1. Description: Ratio of EC50 for ritonavir to compound against HIV1 NL4-3 harboring V82I mutation in protease encoding region infected in human […] cells. Format: functional.
Experiment [5] concerns Human immunodeficiency virus 1. Description: Ratio of EC50 for indinavir to compound against HIV1 NL4-3 harboring I84V mutation in protease encoding region infected in human […] cells. Format: functional.
For experiment [6], the system named is Human immunodeficiency virus 1. Description: Ratio of EC50 for amprenavir to compound against HIV1 NL4-3 harboring M46I/I47V mutation in protease encoding region infected in human […] cells. Format: functional.
In experiment [7] the test system is Human immunodeficiency virus 1. Description: Ratio of EC50 for ritonavir to compound against HIV1 NL4-3 harboring V82I/I85V mutation in protease encoding region infected in human […] cells. Format: functional.
Experiment [8] deals with Human immunodeficiency virus 1. Description: Ratio of EC50 for amprenavir to compound against HIV1 NL4-3 harboring L10F/M46I/I47V/V82I/I85V mutation in protease encoding region infected in human […] cells. Format: functional.
Experiment [9] deals with Human immunodeficiency virus 1. Briefly: Ratio of EC50 for nelfinavir to compound against HIV1 NL4-3 harboring D30N mutation in protease encoding region infected in human […] cells. In kind it is functional.
Experiment [10] relates to Human immunodeficiency virus 1. Briefly: Antiviral activity against HIV1 NL4-3 harboring L33F mutation in protease encoding region infected in human […] cells assessed as inhibition of p24 Gag protein production by ELISA. Format: functional, organism-based. The following applies: Human immunodeficiency virus 1, NL4-3. The method in brief: (§1)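 Protease PCR fragments (ApaI/SmaI) were cloned into pHIV-1NLSma, and virions were harvested from transfected 293T cells over 48 h. MT-4 target cells (10^5/ml) were infected with 100 TCID50s, with or without drug, at 37°C. Day-7 supernatant p24 Gag was read by chemiluminescent enzyme immunoassay.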
Background: In an ELISA, binding on a coated surface is turned into a signal by an enzyme label.

Experiment [11] has as its system Human immunodeficiency virus 1. Description: Antiviral activity against HIV1 NL4-3 harboring Q58E mutation in protease encoding region infected in human […] cells assessed as inhibition of p24 Gag protein production by ELISA. Format: functional, organism-based. The following applies: Human immunodeficiency virus 1, NL4-3. The procedure, abridged:
as §1

The test system of experiment [12] is Human immunodeficiency virus 1. Description: Antiviral activity against HIV1 NL4-3 harboring I84V mutation in protease encoding region infected in human […] cells assessed as inhibition of p24 Gag protein production by ELISA. In kind it is functional, organism-based. The following applies: Human immunodeficiency virus 1, NL4-3. The method in brief: as §1
Experiment [13] relates to Human immunodeficiency virus 1. Description: Antiviral activity against HIV1 NL4-3 harboring V82I/I85V mutation in protease encoding region infected in human […] cells assessed as inhibition of p24 Gag protein production by ELISA. Particulars: Human immunodeficiency virus 1, NL4-3. In kind it is functional, organism-based. The procedure, abridged:
as §1

The subject of experiment [14] is Human immunodeficiency virus 1. Briefly: Antiviral activity against HIV1 NL4-3 harboring G48V mutation in protease encoding region infected in human […] cells assessed as inhibition of p24 Gag protein production by ELISA. In kind it is functional, organism-based. Particulars: Human immunodeficiency virus 1, NL4-3. The procedure, abridged: as §1
Experiment [15] has as its system Human immunodeficiency virus 1. Description: Ratio of EC50 for HIV1 NL4-3 harboring V82I mutation in protease encoding region infected in human […] cells to EC50 for HIV1 NL4-3 infected in human MT4 cells. Format: functional.
Experiment [16] has as its system Human immunodeficiency virus 1. Description: Ratio of EC50 for HIV1 NL4-3 harboring I84V mutation in protease encoding region infected in human […] cells to EC50 for HIV1 NL4-3 infected in human MT4 cells. Format: functional.
For experiment [17], the system named is Human immunodeficiency virus 1. Description: Ratio of EC50 for HIV1 NL4-3 harboring M46I/I47V mutation in protease encoding region infected in human […] cells to EC50 for HIV1 NL4-3 infected in human MT4 cells. Format: functional.
The test system of experiment [18] is Human immunodeficiency virus 1. Briefly: Ratio of EC50 for HIV1 NL4-3 harboring L10F/M46I/I47V/V82I/I85V mutation in protease encoding region infected in human […] cells to EC50 for HIV1 NL4-3 infected in human MT4 cells. In kind it is functional.
In experiment [19] the test system is Human immunodeficiency virus 1. Briefly: Ratio of EC50 for HIV1 NL4-3 harboring D30N mutation in protease encoding region infected in human […] cells to EC50 for HIV1 NL4-3 infected in human MT4 cells. In kind it is functional.
Experiment [20] has as its system Human immunodeficiency virus 1. Description: Ratio of EC50 for HIV1 NL4-3 harboring G48V mutation in protease encoding region infected in human […] cells to EC50 for HIV1 NL4-3 infected in human MT4 cells. In kind it is functional.
The subject of experiment [21] is Human immunodeficiency virus 1. Description: Ratio of EC50 for amprenavir to compound against HIV1 NL4-3 harboring Q58E mutation in protease encoding region infected in human […] cells. In kind it is functional.

Where only a bound is given, the exact number is not on record here.

By EC50 is commonly meant the concentration that produces a half-maximal response.

Consider `COc1ccc(S(=O)(=O)N(C[C@@H]2CCC(=O)N2)C[C@@H](O)[C@H](Cc2ccccc2)NC(=O)O[C@@H]2C[C@@H]3CCO[C@@H]3C2)cc1`, for which the 50% effective concentration (EC50) in [1] was found to be 15 nM; in experiment [2], 600 nM; in experiment [3], 600 nM; in experiment [10], 28 nM; in [11], 33 nM; in experiment [12] it was 30 nM. Also, the values for the EC50 in experiment [13] and in experiment [14] were 35 nM and 40 nM, respectively. For the same compound, the “Ratio EC50” value in experiment [4] was 1.5; in experiment [5] it was 2.2; in experiment [6] it was 1.3; in [7] it was 1.6; in experiment [8], 10; in experiment [9], 5.6. Moreover, the “Ratio EC50” value in experiment [15] was 1.5; in experiment [16], 1.3; in experiment [17], 3.2; in experiment [18], >43; in [19], 0.9; in experiment [20], 1.7. In [21], the “Ratio EC50” value was found to be 1.

Source of the values: ChEMBL document CHEMBL1649117, “GRL-02031, a novel nonpeptidic protease inhibitor (PI) containing a stereochemically defined fused cyclopentanyltetrahydrofuran potent against multi-PI-resistant human immunodeficiency virus type 1 in vitro” (Antimicrob Agents Chemother, 2009).
